Data set [1] has as its system TIGK. Kind of data set: Cytotoxicity against human TIGK cells assessed as reduction in ATP levels at 60 uM after 18 hrs by CellTiterGlo reagent-based assay. The data set is classed as cell-based. The gist of the method:
(§1)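 TIGK cells are seeded at 4000/well and grown 24 h, then exposed 18 h to compound. They are washed three times with PBS and treated with CellTiterGlo substrate, 2 min with shaking plus 10 min static. Total ATP is read by luminescence. Reduction is judged against cells in medium with 0.1% DMSO, p<0.05.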

The test system of data set [2] is TIGK. Kind of data set: Cytotoxicity against human TIGK cells assessed as increase in LDH release at 5 to 60 uM after 18 hrs by LDH release assay. Format: cell-based. In a few lines:
(§2)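 Immortalized gingival keratinocytes (TIGK) are seeded at 4000 cells/well, grown 24 h, then exposed 18 h to compound in fresh medium. Supernatant is mixed with LDH substrate for 30 min at room temperature, stopped, and read at OD 490 nm. Kit lysis buffer for 1 h serves as the positive control; medium alone is the negative control. Triplicate samples.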
For orientation: Release of lactate dehydrogenase indicates damage to the cell membrane.

In data set [3] the test system is TIGK. The data set can be described thus: Cytotoxicity against human TIGK cells assessed as reduction in ATP levels after 18 hrs by CellTiterGlo reagent-based assay. Format: cell-based. In a few lines:
as §1
Background: Cellular ATP, detected with luciferase, serves as a proxy for viable cell number.

Data set [4] deals with TIGK. Kind of data set: Cytotoxicity against human TIGK cells assessed as reduction in ATP levels at 5 to 60 uM after 18 hrs by CellTiterGlo reagent-based assay. Format: cell-based. In a few lines: as §1
In data set [5] the test system is Porphyromonas gingivalis. The data set can be described thus: Antibiofilm activity against Porphyromonas gingivalis ATCC 33277 assessed as inhibition of Porphyromonas gingivalis ATCC 33277 adherence to Streptococcus gordonii after 22 hrs by laser scanning confocal microscopic analysis. Format: functional, organism-based. The gist of the method: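 S. gordonii DL-1, labelled with hexidium iodide and adjusted to OD600 0.8 in PBS, is grown 24 h at 37 °C with shaking under anaerobic conditions on coverslips. Carboxyfluorescein-labelled P. gingivalis (OD600 0.4) is pre-incubated 30 min with compound (final 0–60 μM, 0.1% DMSO) and added, then incubated anaerobically 22 h. After PFA fixation, confocal imaging reads the green/red fluorescence ratio. IC50 is the concentration halving that ratio. Triplicates, three independent experiments.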

Data set [6] has as its system TIGK. The data set can be described thus: Cytotoxicity against human TIGK cells assessed as reduction in ATP levels at 5 to 20 uM after 18 hrs by CellTiterGlo reagent-based assay. The data set is classed as cell-based. In a few lines:
as §1

For data set [7], the system named is TIGK. Kind of data set: Cytotoxicity against human TIGK cells assessed as increase in LDH release at 5 to 20 uM after 18 hrs by LDH release assay. Format: cell-based. In a few lines:
as §2

Data set [8] concerns TIGK. The data set can be described thus: Cytotoxicity against human TIGK cells assessed as reduction in ATP levels at 5 to 40 uM after 18 hrs by CellTiterGlo reagent-based assay. Format: cell-based. The gist of the method:
as §1

Data set [9] has as its system TIGK. The data set can be described thus: Cytotoxicity against human TIGK cells assessed as increase in LDH release at 5 to 40 uM after 18 hrs by LDH release assay. The data set is classed as cell-based. The gist of the method: as §2

The structures appear in SMILES notation.

Take `Fc1ccc(Nc2nc(Nc3ccc(F)cc3)nc(-c3cn(-c4cccc(-c5nc(-c6ccccc6)c(-c6ccccc6)o5)c4)nn3)n2)cc1`: the Activity result in data set [1] is reported as “Toxic”; in [2] it was “Non-Toxic”; in data set [3], “Dose-dependent effect”.
As for `Fc1ccc(Nc2nc(Nc3ccc(F)cc3)nc(-c3cn(-c4ccccc4-c4nc(-c5ccco5)c(-c5ccco5)o4)nn3)n2)cc1`, the Activity entry in data set [2] and in data set [4] was “Non-Toxic” throughout.
`CCN(CC)c1nc(-c2cn(-c3ccc(-c4nc(-c5ccccc5)c(-c5ccccc5)o4)cc3)nn2)nc(N(CC)CC)n1`: the IC50 entry in data set [5] is given as “Not Active”.
In the case of `COc1ccc(-c2nc(-c3ccc(-n4cc(-c5nc(Nc6ccc(F)cc6)nc(Nc6ccc(F)cc6)n5)nn4)cc3)oc2-c2ccc(OC)cc2)cc1`, the IC50 entry in data set [5] is “Not Active”.
`COc1ccccc1-c1cn(-c2ccc([S+]([O-])Cc3nc(-c4ccccc4)c(-c4ccccc4)o3)cc2)nn1` (stereo unspecified): in [5], the IC50 result is on record as “Not Active”.
As for `COc1ccc(-c2nc(-c3ccccc3-n3cc(-c4nc(Nc5ccc(F)cc5)nc(Nc5ccc(F)cc5)n4)nn3)oc2-c2ccc(OC)cc2)cc1`, the IC50 entry in data set [5] is reported as “Not Active”.
Consider `COc1ccc2cc(-c3cn(-c4ccc([S+]([O-])Cc5nc(-c6ccccc6)c(-c6ccccc6)o5)cc4)nn3)ccc2c1` (stereo unspecified), for which the IC50 entry in data set [5] was “Not Active”.
Still for that read-out and setting: then `Fc1ccccc1Nc1nc(Nc2ccccc2F)nc(-c2cn(-c3ccc(-c4nc(-c5ccc(Cl)cc5)c(-c5ccc(Cl)cc5)o4)cc3)nn2)n1`, with “Not Active”.
With `[O-][S+](Cc1nc(-c2ccccc2)c(-c2ccccc2)o1)c1ccc(-n2cc(-c3ccccc3C(F)(F)F)nn2)cc1` (stereo unspecified), the IC50 entry in data set [5] was “Not Active”.
With `Fc1ccccc1Nc1nc(Nc2ccccc2F)nc(-c2cn(-c3cccc(-c4nc(-c5ccco5)c(-c5ccco5)o4)c3)nn2)n1`, the IC50 result in [5] is listed as “Not Active”.
For the compound `CCN(CC)c1nc(-c2cn(-c3cccc(-c4nc(-c5ccc(F)cc5)c(-c5ccc(F)cc5)o4)c3)nn2)nc(N(CC)CC)n1`, the IC50 entry in [5] was “Not Active”.
For the compound `CCN(CC)c1nc(-c2cn(-c3cccc(-c4nc(-c5ccco5)c(-c5ccco5)o4)c3)nn2)nc(N(CC)CC)n1`, the IC50 entry in [5] is “Not Active”.
For `COc1ccc(-c2nc(-c3cccc(-n4cc(-c5nc(Nc6ccc(F)cc6)nc(Nc6ccc(F)cc6)n5)nn4)c3)oc2-c2ccc(OC)cc2)cc1`, the IC50 result in data set [5] is on record as “Not Active”.
Take `Fc1ccc(Nc2nc(Nc3ccc(F)cc3)nc(-c3cn(-c4ccc(-c5nc(-c6ccccc6)c(-c6ccccc6)o5)cc4)nn3)n2)cc1`: the IC50 result in data set [5] is given as “Not Active”.
Same read-out and setting: the value for `[O-][S+](Cc1nc(-c2ccccc2)c(-c2ccccc2)o1)c1ccc(-n2cc(-c3ccc(F)cc3)nn2)cc1` (stereo unspecified) was “Not Active”; that for `COc1ccc2cc(-c3cn(-c4ccc(S(=O)(=O)Cc5nc(-c6ccccc6)c(-c6ccccc6)o5)cc4)nn3)ccc2c1` was “Not Active”.
With `Fc1ccc(Nc2nc(Nc3ccc(F)cc3)nc(-c3cn(-c4ccc(-c5nc(-c6ccc(F)cc6)c(-c6ccc(F)cc6)o5)cc4)nn3)n2)cc1`, the Activity result in data set [6] and in data set [7] was “Non-Toxic” in each case.
Consider `CCN(CC)c1nc(-c2cn(-c3ccc(-c4nc(-c5ccco5)c(-c5ccco5)o4)cc3)nn2)nc(N(CC)CC)n1`, for which the IC50 result in data set [5] is “Not Active”.
With `O=S(=O)(Cc1nc(-c2ccccc2)c(-c2ccccc2)o1)c1ccc(-n2cc(-c3cccnc3)nn2)cc1`, in data set [5], the IC50 result is given as “Not Active”.
As to `CCN(CC)c1nc(-c2cn(-c3ccc(-c4nc(-c5ccc(Cl)cc5)c(-c5ccc(Cl)cc5)o4)cc3)nn2)nc(N(CC)CC)n1`, the Activity entry in [8] and in data set [9] was “Non-Toxic” each time.
Regarding `Fc1ccc(Nc2nc(Nc3ccc(F)cc3)nc(-c3cn(-c4cccc(-c5nc(-c6ccc(F)cc6)c(-c6ccc(F)cc6)o5)c4)nn3)n2)cc1`, the IC50 entry in data set [5] is “Not Active”.
On the same count and under the same terms, the value for `CCCCCc1ccc(-c2cn(-c3ccc([S+]([O-])Cc4nc(-c5ccccc5)c(-c5ccccc5)o4)cc3)nn2)cc1` (stereo unspecified) was “Not Active”; that for `Fc1ccccc1Nc1nc(Nc2ccccc2F)nc(-c2cn(-c3ccc(-c4nc(-c5ccco5)c(-c5ccco5)o4)cc3)nn2)n1` was “Not Active”; that for `Fc1ccccc1Nc1nc(Nc2ccccc2F)nc(-c2cn(-c3ccc(-c4nc(-c5ccccc5)c(-c5ccccc5)o4)cc3)nn2)n1` was “Not Active”.
Take `CCN(CC)c1nc(-c2cn(-c3cccc(-c4nc(-c5ccc(OC)cc5)c(-c5ccc(OC)cc5)o4)c3)nn2)nc(N(CC)CC)n1`: in data set [5], the IC50 entry was “Not Active”.
As to `Fc1ccc(Nc2nc(Nc3ccc(F)cc3)nc(-c3cn(-c4ccccc4-c4nc(-c5ccccc5)c(-c5ccccc5)o4)nn3)n2)cc1`, the IC50 result in data set [5] is “Not Active”.
For the compound `COc1ccc(-c2nc(-c3cccc(-n4cc(-c5nc(Nc6ccccc6F)nc(Nc6ccccc6F)n5)nn4)c3)oc2-c2ccc(OC)cc2)cc1`, the IC50 result in data set [5] is “Not Active”.
As to `[O-][S+](Cc1nc(-c2ccccc2)c(-c2ccccc2)o1)c1ccc(-n2cc(-c3ccc(Oc4ccccc4)cc3)nn2)cc1` (stereo unspecified), the IC50 entry in data set [5] is “Not Active”.
In the case of `[O-][S+](Cc1nc(-c2ccccc2)c(-c2ccccc2)o1)c1ccc(-n2cc(-c3cccnc3)nn2)cc1` (stereo unspecified), the IC50 result in [5] was “Not Active”.
For `O=S(=O)(Cc1nc(-c2ccccc2)c(-c2ccccc2)o1)c1ccc(-n2cc(-c3ccccc3C(F)(F)F)nn2)cc1`, in [5], the IC50 result is “Not Active”.
On the same count and under the same terms, the value for `[O-][S+](Cc1nc(-c2ccccc2)c(-c2ccccc2)o1)c1ccc(-n2cc(-c3cc(C(F)(F)F)cc(C(F)(F)F)c3)nn2)cc1` (stereo unspecified) was “Not Active”.

The record behind these values is ChEMBL document CHEMBL4368869, “'Second-generation' 1,2,3-triazole-based inhibitors of Porphyromonas gingivalis adherence to oral streptococci and biofilm formation” (Medchemcomm, 2019).
